Calls of active or inactive are those of the source. No cut-off for these calls is given here.
Assays:
[1] = Inhibition of c-RAF1/MEK1/ERK2 signalling pathway by SPA
Summary of the method: (§1)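 Incubated 120 min at room temperature, stopped with EDTA/streptavidin SPA beads, counted by scintillation. 11-point 3-fold dilutions (0.0001–10 µM), normalized to DMSO and EDTA controls; IC50 fitted.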

[2] = target: Mitogen-activated protein kinase 10 (Homo sapiens) (UniProt P53779); assay: Inhibition of JNK3
Mitogen-activated protein kinase 10 (Homo sapiens), sequence (P53779 whole entry): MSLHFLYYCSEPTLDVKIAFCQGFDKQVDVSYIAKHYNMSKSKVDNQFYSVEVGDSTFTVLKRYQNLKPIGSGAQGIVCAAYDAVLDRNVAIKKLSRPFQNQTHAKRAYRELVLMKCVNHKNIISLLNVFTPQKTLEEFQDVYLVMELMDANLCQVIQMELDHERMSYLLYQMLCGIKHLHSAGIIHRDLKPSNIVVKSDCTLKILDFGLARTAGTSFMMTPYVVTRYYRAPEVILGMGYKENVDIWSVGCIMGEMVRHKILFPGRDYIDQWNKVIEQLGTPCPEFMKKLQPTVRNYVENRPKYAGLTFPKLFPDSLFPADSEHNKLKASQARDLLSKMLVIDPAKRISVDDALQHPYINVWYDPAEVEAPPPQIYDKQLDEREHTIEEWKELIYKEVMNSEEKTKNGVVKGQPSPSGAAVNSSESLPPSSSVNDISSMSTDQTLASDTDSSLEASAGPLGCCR

[3] = target: Tyrosine-protein kinase Fyn (Mus musculus, UniProt P39688); assay: Inhibition of mouse FYN
Tyrosine-protein kinase Fyn, sequence (P39688 whole entry): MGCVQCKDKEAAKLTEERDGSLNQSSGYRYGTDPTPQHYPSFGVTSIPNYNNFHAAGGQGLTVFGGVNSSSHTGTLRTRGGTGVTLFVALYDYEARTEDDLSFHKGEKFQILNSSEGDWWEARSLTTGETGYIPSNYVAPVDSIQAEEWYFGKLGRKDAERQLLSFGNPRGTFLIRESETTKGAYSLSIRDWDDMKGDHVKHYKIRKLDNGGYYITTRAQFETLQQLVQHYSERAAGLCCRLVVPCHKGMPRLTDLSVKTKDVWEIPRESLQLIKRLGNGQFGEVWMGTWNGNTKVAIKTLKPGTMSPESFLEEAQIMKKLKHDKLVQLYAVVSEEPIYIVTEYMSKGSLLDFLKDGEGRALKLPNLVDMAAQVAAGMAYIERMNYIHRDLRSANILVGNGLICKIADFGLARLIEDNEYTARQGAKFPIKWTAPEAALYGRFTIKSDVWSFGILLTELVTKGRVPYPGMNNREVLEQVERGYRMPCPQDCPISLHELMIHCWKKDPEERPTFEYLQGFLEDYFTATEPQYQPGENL

[4] = target: MAP kinase p38 (Homo sapiens) (UniProt O15264+Q15759+Q16539+P53778); assay: Inhibition of p38; type: protein assay
[5] = target: RAF proto-oncogene serine/threonine-protein kinase (Homo sapiens, UniProt P04049); assay: Inhibition of c-RAF; summary of the method: as §1
RAF proto-oncogene serine/threonine-protein kinase, sequence (P04049 whole entry): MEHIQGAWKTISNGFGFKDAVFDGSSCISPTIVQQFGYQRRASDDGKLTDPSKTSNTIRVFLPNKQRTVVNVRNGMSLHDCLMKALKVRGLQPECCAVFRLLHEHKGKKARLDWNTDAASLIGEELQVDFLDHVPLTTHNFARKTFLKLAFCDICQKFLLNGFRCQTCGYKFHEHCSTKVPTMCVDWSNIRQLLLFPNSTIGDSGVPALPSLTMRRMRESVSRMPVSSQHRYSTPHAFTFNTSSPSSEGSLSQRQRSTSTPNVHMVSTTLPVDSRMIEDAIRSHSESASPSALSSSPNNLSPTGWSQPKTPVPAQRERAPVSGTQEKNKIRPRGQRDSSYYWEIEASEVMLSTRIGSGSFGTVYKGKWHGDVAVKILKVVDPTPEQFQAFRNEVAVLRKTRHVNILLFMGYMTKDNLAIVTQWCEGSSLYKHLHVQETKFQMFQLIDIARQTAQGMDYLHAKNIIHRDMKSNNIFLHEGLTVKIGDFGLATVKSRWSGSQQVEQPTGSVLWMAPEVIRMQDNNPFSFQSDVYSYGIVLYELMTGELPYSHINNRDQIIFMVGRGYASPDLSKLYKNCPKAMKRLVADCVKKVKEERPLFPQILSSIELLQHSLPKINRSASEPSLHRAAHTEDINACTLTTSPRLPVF

[6] = target: Proto-oncogene tyrosine-protein kinase LCK (Mus musculus) (UniProt P06240); assay: Inhibition of mouse LCK at 10 uM
Proto-oncogene tyrosine-protein kinase LCK (Mus musculus), sequence (P06240 2-509 limits assumed): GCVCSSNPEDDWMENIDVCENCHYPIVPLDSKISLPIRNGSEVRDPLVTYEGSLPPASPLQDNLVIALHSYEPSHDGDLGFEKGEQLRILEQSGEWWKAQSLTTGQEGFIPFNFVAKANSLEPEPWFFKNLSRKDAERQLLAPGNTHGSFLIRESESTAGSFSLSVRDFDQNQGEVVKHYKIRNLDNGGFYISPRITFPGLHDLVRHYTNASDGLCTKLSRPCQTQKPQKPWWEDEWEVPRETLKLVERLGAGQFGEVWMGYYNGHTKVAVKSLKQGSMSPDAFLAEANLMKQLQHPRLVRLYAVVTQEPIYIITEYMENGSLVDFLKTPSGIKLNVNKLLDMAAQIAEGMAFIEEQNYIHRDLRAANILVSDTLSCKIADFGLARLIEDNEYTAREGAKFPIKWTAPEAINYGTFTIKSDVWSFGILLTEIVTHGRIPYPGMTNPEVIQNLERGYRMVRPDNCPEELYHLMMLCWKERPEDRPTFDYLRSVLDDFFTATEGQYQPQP

[7] = target: Tyrosine-protein kinase Fyn (Mus musculus) (UniProt P39688); assay: Inhibition of mouse FYN at 10 uM
Tyrosine-protein kinase Fyn (Mus musculus), sequence (P39688 whole entry): as the sequence (P39688 whole entry) above

[8] = target: Tyrosine-protein kinase Lyn (Homo sapiens) (UniProt P07948); assay: Inhibition of LYN at 10 uM
Tyrosine-protein kinase Lyn (Homo sapiens), sequence (P07948 2-512 limits assumed): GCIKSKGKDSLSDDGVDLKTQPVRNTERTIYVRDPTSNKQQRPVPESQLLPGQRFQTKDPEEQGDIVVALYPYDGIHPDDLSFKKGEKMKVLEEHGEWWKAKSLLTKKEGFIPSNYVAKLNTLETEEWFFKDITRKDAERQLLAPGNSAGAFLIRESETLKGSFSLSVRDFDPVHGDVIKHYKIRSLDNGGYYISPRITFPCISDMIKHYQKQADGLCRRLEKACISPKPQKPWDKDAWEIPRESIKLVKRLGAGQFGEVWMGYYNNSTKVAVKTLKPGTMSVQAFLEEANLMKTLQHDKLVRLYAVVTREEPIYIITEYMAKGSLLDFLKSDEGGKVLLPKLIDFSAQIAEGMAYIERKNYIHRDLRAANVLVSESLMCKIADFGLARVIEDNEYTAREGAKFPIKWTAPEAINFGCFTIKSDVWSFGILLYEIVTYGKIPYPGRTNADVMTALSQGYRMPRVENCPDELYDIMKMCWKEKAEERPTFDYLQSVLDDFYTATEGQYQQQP

[9] = target: Proto-oncogene tyrosine-protein kinase Src (Homo sapiens) (UniProt P12931); assay: Inhibition of SRC kinase at 10 uM
Proto-oncogene tyrosine-protein kinase Src (Homo sapiens), sequence (P12931 2-536 limits assumed): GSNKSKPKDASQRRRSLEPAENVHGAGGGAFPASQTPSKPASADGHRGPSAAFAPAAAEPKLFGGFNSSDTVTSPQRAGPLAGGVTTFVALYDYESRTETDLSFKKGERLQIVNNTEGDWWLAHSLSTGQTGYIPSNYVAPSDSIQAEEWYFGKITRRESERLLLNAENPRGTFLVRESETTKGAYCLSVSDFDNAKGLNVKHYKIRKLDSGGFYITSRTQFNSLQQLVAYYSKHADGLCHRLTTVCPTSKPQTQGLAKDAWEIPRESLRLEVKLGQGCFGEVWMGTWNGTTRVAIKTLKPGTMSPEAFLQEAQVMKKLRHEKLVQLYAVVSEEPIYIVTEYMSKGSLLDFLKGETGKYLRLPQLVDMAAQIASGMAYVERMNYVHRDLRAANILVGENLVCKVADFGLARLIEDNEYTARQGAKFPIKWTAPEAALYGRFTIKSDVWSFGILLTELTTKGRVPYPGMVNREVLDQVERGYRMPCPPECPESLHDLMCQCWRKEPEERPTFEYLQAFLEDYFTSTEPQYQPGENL

| Log IC50 [1] | SMILES | also measured |
| --- | --- | --- |
| -6.6 | CNC(=O)c1cncc(/C=C/c2c(Cl)cccc2Cl)c1 [GW445014X] | – |
| -6.6 | CNC(=O)c1cncc(/C=C/c2c(C)cc(O)cc2C)c1 | – |
| -6.8 | Cc1cc(O)cc(C)c1/C=C/c1cncc(C(N)=O)c1 [GW435821X] | – |
| -5.5 | CNC(=O)c1cncc(/C=C/c2ccccc2C)c1 [GW445015X] | – |
| -5.1 | Cc1cc(O)cc(C)c1/C=C/c1cncc(C(=O)N(C)C)c1 [GW427984X] | – |
| -6.6 | CNC(=O)c1cncc(/C=C/c2c(C)cccc2C)c1 [GW445012X] | – |
| -6.4 | Cc1cc(O)cc(C)c1/C=C/c1cncc(C(=O)O)c1 | Activity [2]: inactive; Activity [4]: inactive; IC50 [5]: 400 nM |
| -4.6 | CCc1cccc(CC)c1/C=C/c1cncc(C(=O)NC)c1 [GW450241X] | – |
| -6.2 | COC(=O)c1cncc(/C=C/c2c(C)cc(O)cc2C)c1 [GW406731X] | – |
| -6 | Cc1cccc(C)c1/C=C/c1cncc(C#N)c1 | – |
| -5.7 | CNC(=O)c1cncc(/C=C/c2ccccc2Cl)c1 [GW445017X] | – |
| -7.1 | CNC(=O)c1cncc(/C=C/c2c(C)cccc2Cl)c1 | – |

More lines, now with the values behind:

| SMILES | Log IC50 [1] | also measured |
| --- | --- | --- |
| Cc1cc(-c2cccs2)cc(C)c1/C=C/c1cncc(-c2nn[nH]n2)c1 | -6.5 | – |
| CNC(=O)Oc1cc(C)c(/C=C/c2cncc(C#N)c2)c(C)c1 | -7.4 | – |
| CNC(=O)Oc1cc(C)c(/C=C/c2cncc(C(=O)OC)c2)c(C)c1 | -7.5 | – |
| Cc1cc(O)cc(C)c1/C=C/c1cncc(-c2nn[nH]n2)c1 | -8.4 | Activity [2]: inactive; IC50 [3]: 40 nM; Activity [4]: inactive; IC50 [5]: 4 nM |
| Cc1cc(O)cc(C)c1/C=C/c1cncc(C#N)c1 | -6.1 | – |
| Cc1cccc(C)c1/C=C/c1cncc(-c2nn[nH]n2)c1 | -7.9 | Activity [2]: inactive; Activity [4]: inactive |
| Cc1cc(-c2cccnc2)cc(C)c1/C=C/c1cncc(-c2nn[nH]n2)c1 | -6.2 | – |
| Cc1cc(-c2ccsc2)cc(C)c1/C=C/c1cncc(-c2nn[nH]n2)c1 | -6 | – |
| CNC(=O)Oc1cc(C)c(/C=C/c2cncc(C(=O)OC(C)(C)C)c2)c(C)c1 | -7 | – |
| Cc1cc(-c2ccco2)cc(C)c1/C=C/c1cncc(-c2nn[nH]n2)c1 | -6.2 | – |
| Cc1cc(-c2ccccn2)cc(C)c1/C=C/c1cncc(-c2nn[nH]n2)c1 | -7 | Activity [6]: Active; Activity [2]: inactive; Activity [7]: Active; Activity [8]: Active; Activity [9]: Active; Activity [4]: inactive |
| CNC(=O)Oc1cc(C)c(/C=C/c2cncc(C(=O)NC)c2)c(C)c1 [GW432441X] | -8 | – |
| CNC(=O)Oc1cc(C)c(/C=C/c2cncc(C(=O)O)c2)c(C)c1 | -8.2 | Activity [2]: inactive; Activity [4]: inactive |
| CNC(=O)Oc1cc(C)c(/C=C/c2cncc(C(=O)N(C)C)c2)c(C)c1 | -5.1 | – |
| CNC(=O)Oc1cc(C)c(/C=C/c2cncc(C(N)=O)c2)c(C)c1 | -8.1 | Activity [2]: inactive; Activity [4]: inactive |
| Cc1cc(O)cc(C)c1/C=C/c1cncc(C(=O)OC(C)(C)C)c1 [GW439255X] | -5.4 | – |
